≈ marks a conversion by molar mass, not a printed value.
What was measured:
Cytochrome P450 2C19 = Cytochrome P450 2C19 (Homo sapiens, UniProt P33261); assay: Inhibition of human liver CYP2C19 expressed in Saccharomyces cerevisiae YY7 microsomal membranes using DBF as substrate after 10 mins by fluorescence assay; format: ADME, Microsomal Membrane
Cytochrome P450 1B1 [1] = biological target: T1, Cytochrome P450 1B1 (Homo sapiens, UniProt Q16678); assay: Inhibition of CYP1B1 in human A2780cis cells assessed as potentiation of cisplatin-induced cytotoxicity at 2 times CYP1B1 inhibitory IC50 by MTT assay; format: cell-based
T1 sequence (Q16678 whole entry): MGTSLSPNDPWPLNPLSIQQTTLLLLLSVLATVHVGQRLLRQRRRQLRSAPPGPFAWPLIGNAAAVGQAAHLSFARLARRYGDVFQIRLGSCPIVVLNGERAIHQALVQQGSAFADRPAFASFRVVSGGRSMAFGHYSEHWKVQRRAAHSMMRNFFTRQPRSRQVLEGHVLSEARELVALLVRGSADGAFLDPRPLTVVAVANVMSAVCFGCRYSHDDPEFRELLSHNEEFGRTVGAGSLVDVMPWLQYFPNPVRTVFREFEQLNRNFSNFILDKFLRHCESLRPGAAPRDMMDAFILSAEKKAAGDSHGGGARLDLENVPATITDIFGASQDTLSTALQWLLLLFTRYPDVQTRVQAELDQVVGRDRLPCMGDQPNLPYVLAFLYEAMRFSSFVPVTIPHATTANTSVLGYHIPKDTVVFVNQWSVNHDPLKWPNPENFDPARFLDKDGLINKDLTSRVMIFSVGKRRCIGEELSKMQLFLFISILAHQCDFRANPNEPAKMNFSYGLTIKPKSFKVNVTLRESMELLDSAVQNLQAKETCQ

Cytochrome P450 1A2 = biological target: T2, Cytochrome P450 1A2 (Homo sapiens, UniProt P05177); assay: Inhibition of human liver CYP1A2 expressed in Saccharomyces cerevisiae YY7 microsomal membranes using CEC as substrate after 10 mins by fluorescence assay; format: ADME, Microsomal Membrane
T2 sequence (P05177 whole entry): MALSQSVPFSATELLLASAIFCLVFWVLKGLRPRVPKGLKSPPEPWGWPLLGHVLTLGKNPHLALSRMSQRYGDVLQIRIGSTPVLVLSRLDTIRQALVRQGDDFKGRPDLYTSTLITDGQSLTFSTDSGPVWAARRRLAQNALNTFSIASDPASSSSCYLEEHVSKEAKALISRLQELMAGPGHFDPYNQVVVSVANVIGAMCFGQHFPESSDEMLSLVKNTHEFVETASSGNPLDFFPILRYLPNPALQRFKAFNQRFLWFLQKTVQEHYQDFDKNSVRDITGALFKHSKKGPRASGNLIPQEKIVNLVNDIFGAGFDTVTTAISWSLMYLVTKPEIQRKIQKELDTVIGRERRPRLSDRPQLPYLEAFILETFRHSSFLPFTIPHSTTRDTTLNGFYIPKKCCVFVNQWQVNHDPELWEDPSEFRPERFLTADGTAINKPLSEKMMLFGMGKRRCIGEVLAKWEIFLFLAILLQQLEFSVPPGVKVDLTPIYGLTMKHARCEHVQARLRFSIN
In short: (§1)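 Yeast microsomes (YY7 strain carrying human reductase) held 0.5 pmol CYP with an NADP+/glucose-6-phosphate/G6PDH regenerating system in KPi. Fluorogenic substrate per isoform: 7-ER, CEC, EOMCC or DBF. Six serial 1:20 dilutions were tested, DMSO ≤0.5%. Reactions ran 10 min at 37 °C and were stopped with Tris-acetonitrile. Endpoint fluorescence (530/590 nm for resorufin) was fitted by 4-parameter sigmoid. Triplicate, ≥3 experiments.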

Cytochrome P450 2D6 = Cytochrome P450 2D6 (Homo sapiens, UniProt P10635); assay: Inhibition of human liver CYP2D6 expressed in Saccharomyces cerevisiae YY7 microsomal membranes using EOMCC as substrate after 10 mins by fluorescence assay; format: ADME, Microsomal Membrane; in short: as §1
[2] = Solubility of the compound in pH 6.8 simulated intestinal fluid; format: physicochemical
Cytochrome P450 1B1 [3] = biological target: T1, Cytochrome P450 1B1; assay: Inhibition of human liver CYP1B1 expressed in Saccharomyces cerevisiae YY7 microsomal membranes at 5 to 10 uM using 7-ethoxyresorufin as substrate after 10 mins by fluorescence assay
In short: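 Single-concentration screen on CYP1B1 yeast microsomes at 5 µM (10 µM per methods), with 7-ER under the regenerating-system endpoint format: 10 min at 37 °C. Percentage inhibition versus a DMSO control; each compound tested twice.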

Cytochrome P450 1B1 [4] = biological target: T1, Cytochrome P450 1B1; assay: Inhibition of human liver CYP1B1 expressed in HEK293 cells using 7-ethoxyresorufin as substrate preincubated for 30 mins followed by substrate addition measured after 60 mins by fluorescence assay; format: cell-based
In short: (§2)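 HEK293 cells adapted to suspension were lipid-transfected with pCDM/hCYP1B1, used 24–48 h later and resuspended at 4×10^6/mL. Wells of 100–200×10^3 cells, in triplicate, were preincubated with compound (1 nM–30 µM) for 30 min at 37 °C, 8% CO2. Substrate followed: 7-ER at 5 µM or CEC. Fluorescence was read over 60 min and IC50 obtained by sigmoidal fit.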

Cytochrome P450 3A4 = Cytochrome P450 3A4 (Homo sapiens, UniProt P08684); assay: Inhibition of human liver CYP3A4 expressed in Saccharomyces cerevisiae YY7 microsomal membranes using DBF as substrate after 10 mins by fluorescence assay; format: ADME, Microsomal Membrane
Cytochrome P450 1B1 [5] = biological target: T1, Cytochrome P450 1B1; assay: Inhibition of human liver CYP1B1 expressed in Saccharomyces cerevisiae YY7 cells using 7-ethoxyresorufin as substrate after 10 mins by fluorescence assay; format: cell-based
In short: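 Live S. cerevisiae YY7 carrying human CYP1B1 was grown in YP-galactose. Cells were harvested 16–20 h after induction, washed in TE (pH 7.4) and diluted 1:10.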

[6] = Solubility of the compound in pH 1.2 simulated gastric fluid; format: physicochemical
Cytochrome P450 1B1 [7] = biological target: T1, Cytochrome P450 1B1; assay: Inhibition of human liver CYP1B1 expressed in HEK293 cells using CEC as substrate preincubated for 30 mins followed by substrate addition measured after 60 mins by fluorescence assay; format: cell-based; in short: as §2
Cytochrome P450 1B1 [8] = biological target: T1, Cytochrome P450 1B1; assay: Inhibition of human liver CYP1B1 expressed in Saccharomyces cerevisiae YY7 microsomal membranes using 7-ethoxyresorufin as substrate after 10 mins by fluorescence assay; in short: as §1
Cytochrome P450 1A1 = biological target: T3, Cytochrome P450 1A1 (Homo sapiens, UniProt P04798); assay: Inhibition of human liver CYP1A1 expressed in Saccharomyces cerevisiae YY7 microsomal membranes using 7-ethoxyresorufin as substrate after 10 mins by fluorescence assay; format: ADME, Microsomal Membrane; in short: as §1
T3 sequence (P04798 whole entry): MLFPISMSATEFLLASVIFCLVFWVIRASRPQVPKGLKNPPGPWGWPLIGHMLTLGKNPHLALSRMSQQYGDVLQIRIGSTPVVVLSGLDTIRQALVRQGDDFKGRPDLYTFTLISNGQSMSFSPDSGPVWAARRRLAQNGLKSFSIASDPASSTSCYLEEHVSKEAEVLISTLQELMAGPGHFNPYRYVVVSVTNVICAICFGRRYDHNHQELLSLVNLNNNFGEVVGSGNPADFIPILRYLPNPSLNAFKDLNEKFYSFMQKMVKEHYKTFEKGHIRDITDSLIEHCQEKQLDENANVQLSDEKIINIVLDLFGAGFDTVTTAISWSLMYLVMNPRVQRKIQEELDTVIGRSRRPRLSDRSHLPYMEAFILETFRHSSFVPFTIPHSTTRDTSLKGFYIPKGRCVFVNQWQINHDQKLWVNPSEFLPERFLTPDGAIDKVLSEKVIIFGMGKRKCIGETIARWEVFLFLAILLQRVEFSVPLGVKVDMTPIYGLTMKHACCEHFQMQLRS

[9] = Solubility of the compound in pH 7.4 PBS buffer; format: physicochemical
Cytochrome P450 2C9 = Cytochrome P450 2C9 (Homo sapiens, UniProt P11712); assay: Inhibition of human liver CYP2C9 expressed in Saccharomyces cerevisiae YY7 microsomal membranes using DBF as substrate after 10 mins by fluorescence assay; format: ADME, Microsomal Membrane
CYP1B1 = biological target: T4, CYP1B1 (Homo sapiens, UniProt Q16678); assay: Inhibition of human liver CYP1B1 expressed in Saccharomyces cerevisiae YY7 microsomal membranes at 1 uM using 7-ethoxyresorufin as substrate after 10 mins by fluorescence assay relative to control; conditions: probe 7-ethoxyresorufin
T4 sequence (Q16678 whole entry): T1 sequence (Q16678 whole entry)

Cytochrome P450 2D6, sequence (P10635 whole entry): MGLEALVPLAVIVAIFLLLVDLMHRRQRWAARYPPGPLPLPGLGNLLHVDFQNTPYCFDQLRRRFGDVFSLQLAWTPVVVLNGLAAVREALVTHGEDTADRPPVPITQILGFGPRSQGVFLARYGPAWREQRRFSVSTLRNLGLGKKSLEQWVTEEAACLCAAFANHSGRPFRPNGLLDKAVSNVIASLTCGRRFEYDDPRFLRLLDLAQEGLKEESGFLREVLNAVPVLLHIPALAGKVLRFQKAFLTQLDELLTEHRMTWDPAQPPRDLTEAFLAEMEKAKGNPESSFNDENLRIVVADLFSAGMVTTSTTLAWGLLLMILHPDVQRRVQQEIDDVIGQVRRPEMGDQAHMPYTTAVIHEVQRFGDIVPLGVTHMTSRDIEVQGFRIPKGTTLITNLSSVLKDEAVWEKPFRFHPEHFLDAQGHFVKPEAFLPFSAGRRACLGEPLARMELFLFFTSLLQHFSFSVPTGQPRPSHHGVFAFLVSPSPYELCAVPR
Cytochrome P450 2C19, sequence (P33261 whole entry): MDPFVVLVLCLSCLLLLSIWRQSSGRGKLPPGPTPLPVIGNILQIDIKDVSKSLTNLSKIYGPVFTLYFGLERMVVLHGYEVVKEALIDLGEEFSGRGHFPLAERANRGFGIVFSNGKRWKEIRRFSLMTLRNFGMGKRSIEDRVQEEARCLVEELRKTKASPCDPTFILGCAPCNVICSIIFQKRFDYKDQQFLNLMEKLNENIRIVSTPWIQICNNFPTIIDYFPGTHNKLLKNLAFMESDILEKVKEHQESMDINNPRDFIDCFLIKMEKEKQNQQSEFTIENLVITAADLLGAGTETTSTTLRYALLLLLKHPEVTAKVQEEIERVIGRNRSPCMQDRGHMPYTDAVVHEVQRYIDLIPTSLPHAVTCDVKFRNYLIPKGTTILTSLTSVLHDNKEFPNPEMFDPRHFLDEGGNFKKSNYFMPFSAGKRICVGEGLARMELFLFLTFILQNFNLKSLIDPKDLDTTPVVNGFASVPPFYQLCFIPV
Cytochrome P450 2C9, sequence (P11712 whole entry): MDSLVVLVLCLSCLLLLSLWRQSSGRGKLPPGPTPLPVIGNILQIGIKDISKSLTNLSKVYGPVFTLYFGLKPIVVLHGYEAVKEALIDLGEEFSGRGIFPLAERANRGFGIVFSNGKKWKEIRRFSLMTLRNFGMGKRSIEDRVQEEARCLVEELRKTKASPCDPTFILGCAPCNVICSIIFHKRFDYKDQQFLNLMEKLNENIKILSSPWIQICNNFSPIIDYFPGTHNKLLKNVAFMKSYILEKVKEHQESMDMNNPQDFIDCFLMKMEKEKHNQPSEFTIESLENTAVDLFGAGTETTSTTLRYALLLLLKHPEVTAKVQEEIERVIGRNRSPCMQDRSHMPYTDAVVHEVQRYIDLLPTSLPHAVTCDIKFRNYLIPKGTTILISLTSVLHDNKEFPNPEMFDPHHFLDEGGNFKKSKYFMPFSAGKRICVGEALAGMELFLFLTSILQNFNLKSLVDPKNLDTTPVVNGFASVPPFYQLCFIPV
Cytochrome P450 3A4, sequence (P08684 whole entry): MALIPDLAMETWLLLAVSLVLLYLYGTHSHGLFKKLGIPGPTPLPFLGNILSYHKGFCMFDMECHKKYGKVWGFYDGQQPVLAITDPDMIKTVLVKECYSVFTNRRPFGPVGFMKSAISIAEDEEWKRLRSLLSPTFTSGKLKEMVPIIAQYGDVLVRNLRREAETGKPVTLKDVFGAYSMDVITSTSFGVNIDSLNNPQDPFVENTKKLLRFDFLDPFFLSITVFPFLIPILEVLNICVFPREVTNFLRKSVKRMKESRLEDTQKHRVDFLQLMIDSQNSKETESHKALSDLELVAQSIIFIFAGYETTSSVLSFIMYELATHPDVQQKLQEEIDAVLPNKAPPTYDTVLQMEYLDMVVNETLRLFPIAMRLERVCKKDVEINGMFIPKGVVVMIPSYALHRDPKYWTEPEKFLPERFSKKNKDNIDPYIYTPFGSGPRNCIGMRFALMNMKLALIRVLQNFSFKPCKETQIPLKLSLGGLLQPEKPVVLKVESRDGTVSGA

Row | IC50 (Cytochrome P450 2C19) | IC50 (Cytochrome P450 1A2) | IC50 (Cytochrome P450 2D6) | solubility [2] | inhibition (INH) (Cytochrome P450 1B1 [3]) | IC50 (Cytochrome P450 1B1 [4]) | IC50 (Cytochrome P450 3A4) | IC50 (Cytochrome P450 1B1 [5]) | solubility [6] | IC50 (Cytochrome P450 1B1 [7]) | IC50 (Cytochrome P450 1B1 [8]) | IC50 (Cytochrome P450 1A1) | solubility [9] | IC50 (Cytochrome P450 2C9) | inhibition at 10 min, 1 µM (CYP1B1) | Compound | inhibition (INH) (Cytochrome P450 1B1 [1])
1 | > 20000 nM | 1200 nM | 10000 nM | 0.45 µg/mL (≈ 1.74 µM) | Active | 53 nM | 18000 nM | 64 nM | 68.6 µg/mL (≈ 264 µM) | 4 nM | 10 nM | 742 nM | 14.5 µg/mL (≈ 56 µM) | > 20000 nM | – | O=C(/C=C/c1ccc2ccccc2c1)c1cccnc1 | Not Active
2 | > 20000 nM | 1200 nM | 5000 nM | 0.27 µg/mL (≈ 0.933 µM) | Active | 8 nM | – | 65 nM | 538 µg/mL (≈ 1860 µM) | 4 nM | 9 nM | 795 nM | 20.1 µg/mL (≈ 69.4 µM) | > 20000 nM | – | COc1ccc2cc(C(=O)/C=C/c3cccnc3)ccc2c1 | Not Active
3 | – | – | – | 0.58 µg/mL (≈ 2.13 µM) | Active | – | – | – | 6.45 µg/mL (≈ 23.7 µM) | – | – | – | 6.85 µg/mL (≈ 25.2 µM) | – | > 80% | O=c1cc(-c2ccccc2)oc2c1ccc1ccccc12 [ALPHA-NAPHTHOFLAVONE] | –

From ChEMBL document CHEMBL4007432, “Discovery and characterization of novel CYP1B1 inhibitors based on heterocyclic chalcones: Overcoming cisplatin resistance in CYP1B1-overexpressing lines” (Eur J Med Chem, 2017)
